What was measured:
[1] = biological target: CYP3A4 (Homo sapiens, UniProt P08684); assay: Time dependent inhibition of human liver microsome CYP3A4 activity assessed as percentage remaining activity by measuring 6-beta-OH-testosterone formation at 15 uM for 15 mins using 200 uM testosterone as a substrate by LC/MS/MS analysis; type: ADME; settings: liver microsomes, probe testosterone, read-out: Activity
Summary of the method: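 Pooled human liver microsomes (1.0 mg/mL) in 100 mM potassium phosphate, pH 7.4, preincubated with compound (15 µM) and 1 mM NADPH for 15 min. Then diluted 1:10 into a secondary incubation with 200 µM testosterone (saturating) plus 1 mM NADPH for 20 min. Stopped with acetonitrile containing deuterated internal standard. 6β-OH-testosterone measured by LC/MS/MS; % remaining activity reported. Average of at least two experiments.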

[2] = biological target: T1, Prostaglandin D2 receptor 2 (Homo sapiens, UniProt Q9Y5Y4); assay: Displacement of [3H]-PGD2 from human CRTH2 expressed in HEK293 cells in buffer solution with 0.5% bovine serum albumin by scintillation counting; type: cell-based
T1 sequence (Q9Y5Y4 whole entry): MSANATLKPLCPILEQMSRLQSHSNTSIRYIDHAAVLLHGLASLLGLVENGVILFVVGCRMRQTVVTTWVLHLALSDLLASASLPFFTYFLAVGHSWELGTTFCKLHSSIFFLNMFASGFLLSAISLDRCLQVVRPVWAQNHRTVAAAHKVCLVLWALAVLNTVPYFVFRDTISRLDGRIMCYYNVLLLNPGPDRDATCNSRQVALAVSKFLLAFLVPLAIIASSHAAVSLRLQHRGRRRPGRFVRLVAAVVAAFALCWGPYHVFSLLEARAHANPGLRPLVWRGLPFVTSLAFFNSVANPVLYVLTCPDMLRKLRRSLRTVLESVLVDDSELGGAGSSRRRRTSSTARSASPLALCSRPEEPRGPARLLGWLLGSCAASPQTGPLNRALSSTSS
Summary of the method: (§1)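 Radioligand binding: displacement of ³H-PGD2 from receptor expressed on HEK 293 cells. Run either in buffer with 0.5% bovine serum albumin or in 50% human plasma. IC50 values are the average of at least two experiments.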

[3] = biological target: T1, Prostaglandin D2 receptor 2; assay: Displacement of [3H]-PGD2 from human CRTH2 expressed in HEK293 cells in presence of 50% human plasma by scintillation counting; type: cell-based; summary of the method: as §1
[4] = biological target: T2, Prostaglandin D2 receptor (Homo sapiens, UniProt Q13258); assay: Displacement of [3H]-PGD2 from human DP receptor expressed in HEK293 cells in buffer solution with 0.5% bovine serum albumin by scintillation counting; type: cell-based; summary of the method: as §1
T2 sequence (Q13258 whole entry): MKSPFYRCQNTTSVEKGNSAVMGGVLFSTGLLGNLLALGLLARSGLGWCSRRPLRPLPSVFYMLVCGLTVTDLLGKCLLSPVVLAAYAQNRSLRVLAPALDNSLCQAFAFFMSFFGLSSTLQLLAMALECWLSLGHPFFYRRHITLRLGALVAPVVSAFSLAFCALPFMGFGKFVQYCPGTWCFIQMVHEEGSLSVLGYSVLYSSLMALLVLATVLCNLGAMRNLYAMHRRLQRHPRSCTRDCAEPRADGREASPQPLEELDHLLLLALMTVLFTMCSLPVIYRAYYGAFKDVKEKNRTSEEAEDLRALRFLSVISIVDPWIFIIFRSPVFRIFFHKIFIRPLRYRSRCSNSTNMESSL

[5] = biological target: T2, Prostaglandin D2 receptor; assay: Displacement of [3H]-PGD2 from human DP receptor expressed in HEK293 cells in presence of 50% human plasma by scintillation counting; type: cell-based; summary of the method: as §1

CYP3A4, sequence (P08684 whole entry): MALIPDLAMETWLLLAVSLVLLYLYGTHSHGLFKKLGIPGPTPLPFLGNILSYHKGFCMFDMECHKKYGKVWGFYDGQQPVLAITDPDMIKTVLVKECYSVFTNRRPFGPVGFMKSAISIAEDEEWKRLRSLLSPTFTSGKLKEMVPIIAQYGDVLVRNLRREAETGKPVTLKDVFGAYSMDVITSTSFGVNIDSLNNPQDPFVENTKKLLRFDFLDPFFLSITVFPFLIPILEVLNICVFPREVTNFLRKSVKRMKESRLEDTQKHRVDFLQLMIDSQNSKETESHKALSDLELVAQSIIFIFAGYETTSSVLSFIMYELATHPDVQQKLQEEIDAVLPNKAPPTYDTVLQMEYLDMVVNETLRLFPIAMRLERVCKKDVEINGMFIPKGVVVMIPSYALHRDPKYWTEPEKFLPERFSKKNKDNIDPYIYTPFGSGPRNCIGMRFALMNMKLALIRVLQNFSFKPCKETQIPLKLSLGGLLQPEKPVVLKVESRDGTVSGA

Row | SMILES | activity at 0.25 h, 15 µM [1] [%] | IC50 [2] [nM] | IC50 [3] [nM] | IC50 [4] [nM] | IC50 [5] [nM]
1 | COc1cc(CC(=O)O)ccc1Oc1ccc2[nH]c(C3CC3)cc2c1NS(=O)(=O)c1ccc(Cl)cc1Cl | 41 | 8 | 25 | 74 | 350
2 | COc1cc(CC(=O)O)ccc1Oc1ccc2c(cc(C)n2C)c1NS(=O)(=O)c1ccc(Cl)cc1Cl | 28 | 22 | 56 | 27 | 76
3 | COc1cc(CC(=O)O)ccc1Oc1ccc2[nH]c(C)c(Cl)c2c1NS(=O)(=O)c1ccc(Cl)cc1Cl | 87 | 220 |  | 1100 | 
4 | COc1cc(CC(=O)O)ccc1Oc1ccc2c(c1NS(=O)(=O)c1ccc(Cl)cc1Cl)CC(=O)N2 | 103 | 3 | 31 | 17 | 1300

The remaining lines, values ahead:

Row | activity at 0.25 h, 15 µM [1] [%] | IC50 [2] [nM] | IC50 [3] [nM] | IC50 [4] [nM] | IC50 [5] [nM] | SMILES
5 | 38 | 32 | 48 | 62 | 110 | COc1cc(CC(=O)O)ccc1Oc1ccc2[nH]c(CC(C)C)cc2c1NS(=O)(=O)c1ccc(Cl)cc1Cl
6 | 81 | 32 |  | 8400 |  | COc1cc(CC(=O)O)ccc1Oc1ccc2[nH]c(C(C)(C)C)cc2c1NS(=O)(=O)c1ccc(Cl)cc1Cl
7 | 79 | 57 | 110 | 45 | 130 | CCCc1cc2c(NS(=O)(=O)c3ccc(Cl)cc3Cl)c(Oc3ccc(CC(=O)O)cc3OC)ccc2[nH]1
8 | 73 | 27 | 130 | 82 | 130 | COc1cc(CC(=O)O)ccc1Oc1ccc2[nH]c(C#N)cc2c1NS(=O)(=O)c1ccc(Cl)cc1Cl

— ChEMBL document CHEMBL3286301, “Solving time-dependent CYP3A4 inhibition for a series of indole-phenylacetic acid dual antagonists of the PGD(2) receptors CRTH2 and DP” (Bioorg Med Chem Lett, 2014)
